From ChEMBL document CHEMBL1155568, “Biological characterization of fusapyrone and deoxyfusapyrone, two bioactive secondary metabolites of Fusarium semitectum” (J Nat Prod, 2000)
The source made the active and inactive calls. The rule behind the calls is not given here.

Key:
Ascochyta rabiei = assay: Antifungal activity against Ascochyta rabiei ITEM 1067 at 15 ug/disk by paper disk method; type: functional; settings: read-out: IZ
How it was run: (§1)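 Agar diffusion: a 0.7% water-agar overlay carrying 10^4 conidia/mL (or yeast cells) is poured on PDA. 6-mm cellulose disks loaded with methanolic compound at 5 or 15 µg/disk are air-dried and applied, with nystatin as comparator. Plates incubated 24-72 h at 25 °C; inhibition halo diameter read from three disks. Agar under each disk is subcultured on PDA to score fungicidal/fungistatic effect. Experiment run twice and averaged.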

Cryptococcus neoformans [1] = assay: Antifungal activity against Cryptococcus neoformans at 50 ug/disk paper disk method; type: functional, organism-based
Botrytis cinerea [2] = assay: Antifungal activity against Botrytis cinerea ITEM 966 at 15 ug/disk by paper disk method; type: functional; settings: read-out: IZ; how it was run: as §1
Botrytis cinerea [3] = assay: Antifungal activity against Botrytis cinerea at 15 ug/disk by paper disk method; type: functional; settings: read-out: IZ; how it was run: as §1
Fusarium subglutinans = assay: Antifungal activity against Fusarium subglutinans at 15 ug/disk by paper disk method; type: functional; how it was run: as §1
Aspergillus fumigatus [4] = assay: Antifungal activity against Aspergillus fumigatus 1 after 24 hrs by broth micromethod assay; type: functional
How it was run: (§2)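 Broth microdilution in YNB with 0.5% glucose, phosphate buffer pH 7, using ten 2-fold dilutions (50-0.097 µg/mL). Inoculum from 24-48 h Sabouraud agar cultures, final 5 × 10^2 cells for C. albicans and C. kefyr, 5 × 10^3 cells/conidia for C. glabrata, Cryptococcus neoformans and Aspergillus. Incubated at 35 °C up to 72 h, read every 24 h. MIC is the complete absence of growth versus medium controls.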

[5] = tested on: Penicillium brevicompactum; assay: Antifungal activity against Penicillium brevicompactum ITEM 449 at 15 ug/disk by paper disk method; type: functional; settings: read-out: IZ
How it was run: (§3)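 Agar overlay disk diffusion on plant-derived filamentous fungi and yeasts: 0.7% water-agar seeded with 10^4 conidia/mL or a yeast cell suspension, poured over PDA. 6-mm cellulose disks were loaded from methanolic solutions and air-dried, with nystatin as comparator. Plates ran 24-72 h at 25 °C; inhibition halo was measured over three disks. Agar beneath disks was subcultured on PDA to separate fungicidal from fungistatic, scored in four classes; run twice, averaged.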

Cryptococcus neoformans [6] = assay: Antifungal activity against Cryptococcus neoformans 14 after 48 hrs by broth micromethod assay; type: functional; how it was run: as §2
Nakaseomyces glabratus [7] = assay: Antifungal activity against Candida glabrata 12 after 24 hrs by broth micromethod assay; type: functional; how it was run: as §2
[8] = tested on: Meyerozyma guilliermondii; assay: Antifungal activity against Candida guilliermondii ITEM 1638 at 15 ug/disk by paper disk method; type: functional; settings: read-out: IZ; how it was run: as §1
Cryptococcus neoformans [9] = assay: Antifungal activity against Cryptococcus neoformans 13 after 72 hrs by broth micromethod assay; type: functional; how it was run: as §2
Aspergillus flavus [10] = assay: Antifungal activity against Aspergillus flavus ITEM 9 at 15 ug/disk by paper disk method; type: functional; settings: read-out: IZ; how it was run: as §1
Solanum lycopersicum [11] = assay: Phytotoxicity against tomato assessed as seedling germination; type: organism-based; settings: in vivo
How it was run: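 Tomato seeds were surface-sterilized in 4% NaClO for 10 min and pregerminated 3 days in the dark. They were then placed 10 per dish on filter paper wetted with 2 mL of compound in 1% MeOH (10^-4 or 10^-5 M) and held 4 days at 25 °C under a 12-h photoperiod. Shoot and rootlet lengths were measured against control; done in triplicate, repeated once.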

[12] = tested on: Fusarium oxysporum f. sp. lycopersici; assay: Antifungal activity against Fusarium oxysporum f. sp. lycopersici ITEM 1462 at 15 ug/disk by paper disk method; type: functional; settings: read-out: IZ; how it was run: as §1
Kluyveromyces marxianus [13] = assay: Antifungal activity against Candida kefyr Y0601 after 72 hrs by broth micromethod assay; type: functional; how it was run: as §2
Solanum lycopersicum [14] = assay: Phytotoxicity in tomato leaf assessed as necrosis in the leaf at 10^-3 M by leaf puncture assay; type: organism-based; settings: in vivo, 1000 µM
How it was run: (§4)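 Tomato and chickpea leaves were punctured and treated with toxin dissolved in MeOH and diluted with water (final 4% MeOH), tested from 10^-2 to 10^-7 M. Chlorosis and necrosis were recorded visually as spot symptoms.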

Starmera dryadoides = assay: Antifungal activity against Pichia dryadoides ITEM 1663 at 15 ug/disk by paper disk method; type: functional; settings: Liangdongia dryadoides; read-out: IZ; how it was run: as §3
Solanum lycopersicum [15] = assay: Phytotoxicity in tomato leaf assessed as necrosis in the leaf at 10^-2 M by leaf puncture assay; type: organism-based; settings: in vivo; how it was run: as §4
Cryptococcus neoformans [16] = assay: Antifungal activity against Cryptococcus neoformans 14 after 24 hrs by broth micromethod assay; type: functional; how it was run: as §2
Kluyveromyces marxianus [17] = assay: Antifungal activity against Candida kefyr Y0601 after 48 hrs by broth micromethod assay; type: functional; how it was run: as §2
Cicer arietinum = assay: Phytotoxicity in chickpea leaf assessed as chlorosis in the leaf at 10^-3 M by leaf puncture assay; type: organism-based; settings: in vivo, 1000 µM; how it was run: as §4
Aspergillus fumigatus [18] = assay: Antifungal activity against Aspergillus fumigatus 1 after 72 hrs by broth micromethod assay; type: functional; how it was run: as §2
Pichia kluyveri = assay: Antifungal activity against Pichia kluyveri ITEM 1649 at 15 ug/disk by paper disk method; type: functional; how it was run: as §3
Nakaseomyces glabratus [19] = assay: Antifungal activity against Candida glabrata 12 after 48 hrs by broth micromethod assay; type: functional; how it was run: as §2
[20] = tested on: Cladosporium cladosporioides; assay: Antifungal activity against Cladosporium cladosporioides ITEM 2079 at 15 ug/disk by paper disk method; type: functional; settings: read-out: IZ; how it was run: as §1
[21] = tested on: Colletotrichum gloeosporioides; assay: Antifungal activity against Colletotrichum gloeosporioides ITEM 1729 at 15 ug/disk by paper disk method; type: functional; settings: read-out: IZ; how it was run: as §1
Artemia salina = assay: (§5) Toxicity against Artemia salina larvae; type: organism-based; settings: in vivo
How it was run: (§6)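 Quadruplicate wells; mortality counted after 24 and 36 h at 27 °C. LC50 from probit analysis of dose-mortality data from six independent experiments.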

Alternaria alternata = assay: Antifungal activity against Alternaria alternata ITEM 526 at 15 ug/disk by paper disk method; type: functional; settings: read-out: IZ; how it was run: as §1
Penicillium verrucosum [22] = assay: Antifungal activity against Penicillium verrucosum ITEM 439 at 15 ug/disk by paper disk method; type: functional; settings: read-out: IZ; how it was run: as §3
Wickerhamomyces anomalus = assay: Antifungal activity against Pichia anomala ITEM 1625 at 15 ug/disk by paper disk method; type: functional; settings: Hansenula anomala; read-out: IZ; how it was run: as §3
Botrytis cinerea [23] = assay: Antifungal activity against Botrytis cinerea ITEM 966 at 5 ug/disk by paper disk method; type: functional, organism-based; how it was run: as §1
Candida albicans = assay: Antifungal activity against Candida albicans Y01009 after 24 hrs by broth micromethod assay; type: functional; how it was run: as §2
Kluyveromyces marxianus [24] = assay: Antifungal activity against Candida kefyr at 50 ug/disk by paper disk method; type: functional, organism-based
Plenodomus tracheiphilus = assay: Antifungal activity against Phoma tracheiphilla ITEM 1605 at 15 ug/disk by paper disk method; type: functional; settings: read-out: IZ; how it was run: as §3
Kluyveromyces lactis = assay: Antifungal activity against Kluyveromyces lactis ITEM 1656 at 15 ug/disk by paper disk method; type: functional; settings: read-out: IZ; how it was run: as §3
Aspergillus flavus [25] = assay: Antifungal activity against Aspergillus flavus 3 after 72 hrs by broth micromethod assay; type: functional; how it was run: as §2
Aspergillus parasiticus = assay: Antifungal activity against Aspergillus parasiticus ITEM 11 at 15 ug/disk by paper disk method; type: functional; settings: read-out: IZ; how it was run: as §1
Fusarium verticillioides = assay: Antifungal activity against Fusarium moniliforme ITEM 1497 at 15 ug/disk by paper disk method; type: functional; settings: read-out: IZ; how it was run: as §1
Penicillium verrucosum [26] = assay: Antifungal activity against Penicillium verrucosum ITEM 439 at 5 ug/disk by paper disk method; type: functional, organism-based; how it was run: as §3
[27] = as §5; type: organism-based; settings: in vivo; how it was run: as §6

Row | SMILES | zone of inhibition at 15 µg/disc (Ascochyta rabiei) [mm] | Activity (Cryptococcus neoformans [1]) | zone of inhibition at 15 µg/disc (Botrytis cinerea [2]) [mm] | zone of inhibition at 15 µg/disc (Botrytis cinerea [3]) [mm] | Activity (Fusarium subglutinans) [mm] | Activity (Aspergillus fumigatus [4]) [µg/mL] | zone of inhibition at 15 µg/disc [5] [mm] | Activity (Cryptococcus neoformans [6]) [µg/mL] | Activity (Nakaseomyces glabratus [7]) [µg/mL] | zone of inhibition at 15 µg/disc [8] [mm] | Activity (Cryptococcus neoformans [9]) [µg/mL] | zone of inhibition at 15 µg/disc (Aspergillus flavus [10]) [mm] | Activity (Solanum lycopersicum [11]) | zone of inhibition at 15 µg/disc [12] [mm] | zone of inhibition at 15 µg/disc (Starmera dryadoides) [mm] | Activity (Cryptococcus neoformans [16]) [µg/mL] | Activity (Cicer arietinum) | Activity (Aspergillus fumigatus [18]) [µg/mL] | Activity (Pichia kluyveri) [mm] | zone of inhibition at 15 µg/disc [20] [mm] | other results
1 | CCCCCCC(C)C/C(C)=C\C(/C=C(C)/C=C/C(O)C(C)(C)c1cc(O)c([C@@H]2O[C@@H](CO)C[C@@H](O)[C@@H]2O)c(=O)o1)CO (stereo not given in full) [FUSAPYRONE] | 35.8 | Active | 29.3 | 30 | 6 | 1.56 | 30 | 3.12 | >50 | 0 | 6.25 | 27.3 | Not Active | 30 | 0 | 3.12 | Active | 1.56 | 0 | 28.7 | Activity (Kluyveromyces marxianus [13]): 3.12 µg/mL; Activity (Solanum lycopersicum [14]): Active; Activity (Solanum lycopersicum [15]): Active; Activity (Kluyveromyces marxianus [17]): 1.56 µg/mL; Activity (Nakaseomyces glabratus [19]): >50 µg/mL; zone of inhibition at 15 µg/disc [21]: 31.8 mm; Activity (Artemia salina): Not Active; zone of inhibition at 15 µg/disc (Alternaria alternata): 20.3 mm; zone of inhibition at 15 µg/disc (Penicillium verrucosum [22]): 29.7 mm; zone of inhibition at 15 µg/disc (Wickerhamomyces anomalus): 0 mm; Activity (Botrytis cinerea [23]): inactive; Activity (Candida albicans): >50 µg/mL; Activity (Kluyveromyces marxianus [24]): Active; zone of inhibition at 15 µg/disc (Plenodomus tracheiphilus): 40 mm; zone of inhibition at 15 µg/disc (Kluyveromyces lactis): 0 mm; Activity (Aspergillus flavus [25]): 1.56 µg/mL; zone of inhibition at 15 µg/disc (Aspergillus parasiticus): 27.5 mm; zone of inhibition at 15 µg/disc (Fusarium verticillioides): 20.1 mm; Activity (Penicillium verrucosum [26]): inactive
2 | CCCCCCC(C)C/C(C)=C\C(C)/C=C(C)/C=C/C(O)C(C)(C)c1cc(O)c([C@@H]2O[C@@H](CO)C[C@@H](O)[C@@H]2O)c(=O)o1 (stereo not given in full) [DEXOYFUSAPYRONE] | 12 | Active | 13.5 | 17 | 0 | 3.12 | 10.5 | 3.12 | >50 | 0 | 6.25 | 12.4 | Not Active | 4 | 0 | 3.12 | Active | 3.12 | 0 | 16.2 | zone of inhibition at 15 µg/disc [21]: 13.8 mm; LC50 [27]: 37.1 µM; zone of inhibition at 15 µg/disc (Alternaria alternata): 11.7 mm; zone of inhibition at 15 µg/disc (Penicillium verrucosum [22]): 11 mm; zone of inhibition at 15 µg/disc (Wickerhamomyces anomalus): 0 mm; Activity (Candida albicans): >50 µg/mL; zone of inhibition at 15 µg/disc (Plenodomus tracheiphilus): 16.3 mm; zone of inhibition at 15 µg/disc (Kluyveromyces lactis): 0 mm; Activity (Aspergillus flavus [25]): 1.56 µg/mL; zone of inhibition at 15 µg/disc (Aspergillus parasiticus): 12.7 mm; zone of inhibition at 15 µg/disc (Fusarium verticillioides): 0 mm
